# Measured values collected from several papers.
# Protocols differ between the studies behind these lines.
# Cell line: LNCaP
# Effect on: cell growth or viability
Structure (SMILES),test,setting,endpoint,result
O=C(CCCCCCC(=O)Nc1ccccc1)NO,MTT,72 h,GI50,5.2 µM
COc1ccc2c(N(C)c3ccc(/C(C)=N/OCCN)cc3)c3c(Cl)coc3nc2c1,trypan blue,72 h,IC50,0.235 µM
CC(C)C[C@H](NC(=O)[C@H](Cc1ccccc1)NC(=O)c1cnccn1)B(O)O,ATP luminescence,,IC50,0.019 µM
O=C(O)C(c1c[nH]c2ccccc12)c1c[nH]c2ccccc12,MTT,"100 µM, 48 h",inhibition,34%
CNC(=O)c1ccc(N2C(=S)N(c3ccc(C#N)c(C(F)(F)F)c3)C(=O)C2(C)C)cc1F,MTT,,GI50,13.7 µM
O=C(CCCCCCC(=O)Nc1ccc(CCF)cc1)NO,MTT,72 h,GI50,4.8 µM
CC(=O)O[C@@]12CO[C@@H]1C[C@H](O)[C@@]1(C)C(=O)[C@H](O)C3=C(C)[C@@H](OC(=O)[C@H](O)[C@@H](NC(=O)OC(C)(C)C)c4ccccc4)C[C@@](O)([C@@H](OC(=O)c4ccccc4)[C@H]21)C3(C)C,trypan blue,,IC50,0.001 µM
COC1=CC(=O)N(C(=O)[C@@H](CCC(Cl)(Cl)Cl)NC(=O)C(C)(C)C)[C@@H]1CCC(Cl)Cl,resazurin,96 h,IC50,6.9 µM
Cn1cc(C(c2ccc(C(=O)O)cc2)c2cn(C)c3ccccc23)c2ccccc21,MTT,48 h,IC50,36 µM
CC(O)(CS(=O)(=O)c1ccc(F)cc1)C(=O)Nc1ccc(C#N)c(C(F)(F)F)c1 (stereo not shown),XTT,7 days,IC50,4.6 µM
COc1cc(C(=O)c2csc(-c3ccccc3)n2)cc(OC)c1OC,SRB,96 h,IC50,0.028 µM
C[C@]12CC[C@H](O)CC1=CC[C@@H]1[C@@H]2CC[C@]2(C)C(n3cnc4ccccc43)=CC[C@@H]12,XTT,7 days,IC50,2.6 µM
O=C(O)/C=C/c1cccc(C(c2c[nH]c3ccccc23)c2c[nH]c3ccccc23)c1,MTT,48 h,IC50,43 µM
COc1cc(Nc2nccc(-c3cnn4nc(OC)ccc34)n2)cc(C(F)(F)F)c1,ATP luminescence,,IC50,0.47 µM
FC(F)(F)c1ccc(C(c2c[nH]c3ccccc23)c2c[nH]c3ccccc23)cc1,MTT,"20 µM, 48 h",inhibition,97%
C[C@]12CC[C@H](O)CC1=CC[C@@H]1[C@@H]2CC[C@]2(C)C(c3cccnc3)=CC[C@@H]12,MTT,,GI50,11.2 µM
